Test results as given in ChEMBL document CHEMBL4428078, “Discovery of S3-Truncated, C-6 Heteroaryl Substituted Aminothiazine β-Site APP Cleaving Enzyme-1 (BACE1) Inhibitors” (J Med Chem, 2016).
pEC50, pIC50: −log10 of the molar value.

Assays:
Beta-secretase 1 = Beta-secretase 1 (Homo sapiens, UniProt P56817); assay: Inhibition of BACE1 in human H4 cells expressing swedish mutant APP751 assessed as reduction in amyloid beta level measured after 19 hrs; assay type: cell-based
[1] = Metabolic stability in rat liver microsomes assessed as compound remaining at 0.5 uM measured after 10 mins; assay type: ADME, Microsome; details: read-out: Stability
How it was run: (§1)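 Test compound at 0.5 µM incubated 10 min with mouse, rat or human liver microsomes. Read-out is percent of parent compound remaining.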

[2] = Metabolic stability in mouse liver microsomes assessed as compound remaining at 0.5 uM measured after 10 mins; assay type: ADME, Microsome; details: read-out: Stability; how it was run: as §1
[3] = Metabolic stability in human liver microsomes assessed as compound remaining at 0.5 uM measured after 10 mins; assay type: ADME, Microsome; details: read-out: Stability; how it was run: as §1
Rattus norvegicus [4] = assay: In vivo inhibition of BACE1 in po dosed rat assessed as reduction in brain amyloid beta42 level measured after 5 hrs by ELISA
Cytochrome P450 2C9 = Cytochrome P450 2C9 (Homo sapiens, UniProt P11712); assay: Inhibition of recombinant human CYP2C9 preincubated for 10 mins followed by addition of MFC as substrate measured after 45 mins; assay type: ADME
How it was run: (§2)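 Inhibition of recombinant human CYP1A2, CYP2C9, CYP2C19, CYP2D6 and CYP3A4 enzymes, reported as IC50.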

[5] = Fraction unbound in human plasma; assay type: ADME, cell-free
How it was run: (§3)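 Unbound fraction of drug determined in human, rat and mouse plasma, reported as percent unbound.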

Cytochrome P450 1A2 = biological target: T1, Cytochrome P450 1A2 (Homo sapiens, UniProt P05177); assay: Inhibition of recombinant human CYP1A2 preincubated for 10 mins followed by addition of CEC as substrate measured after 45 mins; assay type: ADME; how it was run: as §2
T1 sequence (P05177 whole entry): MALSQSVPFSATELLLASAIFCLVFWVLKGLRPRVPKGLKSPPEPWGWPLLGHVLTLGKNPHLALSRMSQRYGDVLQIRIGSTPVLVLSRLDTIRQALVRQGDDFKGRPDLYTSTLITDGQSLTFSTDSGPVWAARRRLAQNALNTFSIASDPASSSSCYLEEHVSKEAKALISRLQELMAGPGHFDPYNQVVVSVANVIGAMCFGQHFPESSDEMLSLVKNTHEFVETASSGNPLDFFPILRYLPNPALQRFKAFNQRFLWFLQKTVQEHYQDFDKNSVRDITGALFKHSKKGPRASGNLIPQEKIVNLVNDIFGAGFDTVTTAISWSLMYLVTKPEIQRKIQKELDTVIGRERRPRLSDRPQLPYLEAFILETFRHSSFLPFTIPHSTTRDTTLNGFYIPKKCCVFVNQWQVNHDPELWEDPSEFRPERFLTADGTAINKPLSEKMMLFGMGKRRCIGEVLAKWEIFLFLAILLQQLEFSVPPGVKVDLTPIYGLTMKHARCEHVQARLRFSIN

[6] = Fraction unbound in rat plasma at 1 to 10 mg/kg, po; assay type: ADME, organism-based; details: in vivo
[7] = Fraction unbound in mouse plasma; assay type: ADME, cell-free; how it was run: as §3
[8] = Clearance in rat plasma at 2 mg/kg, iv administered as bolus or 10 mg/kg, po; assay type: ADME, organism-based
How it was run: (§4)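 Rats given a 2 mg/kg IV bolus or 10 mg/kg orally for IV/PO pharmacokinetics. Clearance and volume of distribution come from the IV arm. Clearance is also expressed against rat hepatic blood flow.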

[9] = Plasma concentration in rat at 1 mg/kg, po measured after 5 hrs; assay type: ADME, organism-based
How it was run: (§5)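 Female rats dosed orally in PEG-400:EtOH:Tween 80 (84:15:1) at 1, 3 or 10 mg/kg. Plasma and brain were collected 5 h post-dose, N=5 rats/dose. Total drug concentrations were determined and the brain/plasma ratio calculated. Values are means with SD.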

[10] = Ratio of drug level in brain to plasma of rat at 1 mg/kg, po measured at 5 hrs post dose; assay type: ADME, organism-based; details: read-out: BPR; how it was run: as §5
[11] = Ratio of fraction unbound in rat plasma to IC50 for BACE1 in human H4 cells expressing swedish mutant APP751; assay type: ADME, cell-based
[12] = Drug uptake in mouse brain at 30 mg/kg, po measured after 3 hrs; assay type: ADME, organism-based; details: read-out: Drug uptake
How it was run: (§6)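 Young mice given a single oral dose of 30 mg/kg. Total brain and plasma drug levels were measured 3 h post-dose and the brain/plasma ratio derived.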

[13] = Drug uptake in rat brain at 1 mg/kg, po measured after 5 hrs; assay type: ADME, organism-based; details: read-out: Drug uptake; how it was run: as §5
Rattus norvegicus [14] = assay: In vivo inhibition of BACE1 in po dosed rat assessed as reduction in total amyloid beta level in brain measured after 5 hrs by ELISA relative to control
[15] = Cmax in rat at 10 mg/kg, po measured after 5 hrs; assay type: ADME, organism-based; set-up: dose 10 mg/kg, route oral; details: in vivo
How it was run: (§7)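 Rat IV/PO pharmacokinetics with a 2 mg/kg IV bolus and a 10 mg/kg oral dose. […] Oral bioavailability is calculated from the IV and PO AUC values.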

Cytochrome P450 3A4 = Cytochrome P450 3A4 (Homo sapiens, UniProt P08684); assay: Inhibition of recombinant human CYP3A4 preincubated for 10 mins followed by addition of BFC as substrate measured after 45 mins; assay type: ADME; how it was run: as §2
[16] = Oral bioavailability in rat at 10 mg/kg measured after 5 hrs; assay type: ADME, organism-based; details: in vivo; how it was run: as §7
[17] = Plasma concentration in rat at 3 mg/kg, po measured after 5 hrs; assay type: ADME, organism-based; how it was run: as §5
Cytochrome P450 2C19 = Cytochrome P450 2C19 (Homo sapiens, UniProt P33261); assay: Inhibition of recombinant human CYP2C19 preincubated for 10 mins followed by addition of CEC as substrate measured after 45 mins; assay type: ADME; how it was run: as §2
[18] = Ratio of drug level in brain to plasma of rat at 3 mg/kg, po measured at 5 hrs post dose; assay type: ADME, organism-based; details: read-out: BPR; how it was run: as §5
[19] = Drug uptake in rat brain at 3 mg/kg, po measured after 5 hrs; assay type: ADME, organism-based; details: read-out: Drug uptake; how it was run: as §5
[20] = Fraction unbound in rat plasma; assay type: ADME, cell-free; how it was run: as §3
[21] = Plasma concentration in mouse at 30 mg/kg, po measured after 3 hrs; assay type: ADME, organism-based; how it was run: as §6
[22] = Ratio of drug level in brain to plasma of rat at 10 mg/kg, po measured at 5 hrs post dose; assay type: ADME, organism-based; details: read-out: BPR; how it was run: as §5
Cytochrome P450 2D6 = Cytochrome P450 2D6 (Homo sapiens, UniProt P10635); assay: Inhibition of recombinant human CYP2D6 preincubated for 10 mins followed by addition of AMMC as substrate measured after 45 mins; assay type: ADME; how it was run: as §2
Rattus norvegicus [23] = assay: In vivo inhibition of BACE1 in po dosed rat assessed as reduction in brain amyloid beta40 level measured after 5 hrs by ELISA relative to control
[24] = Ratio of drug level in brain to plasma of mouse at 30 mg/kg, po measured at 3 hrs post dose; assay type: ADME, organism-based; details: read-out: BPR; how it was run: as §6
[25] = Plasma concentration in rat at 10 mg/kg, po measured after 5 hrs; assay type: ADME, organism-based; how it was run: as §5
[26] = Volume of distribution in rat plasma at 2 mg/kg, iv administered as bolus or 10 mg/kg, po; assay type: ADME, organism-based; how it was run: as §4
[27] = Clearance in rat plasma at 2 mg/kg, iv administered as bolus or 10 mg/kg, po relative to hepatic blood flow; assay type: ADME, organism-based; details: in vivo; how it was run: as §4
[28] = Drug uptake in rat brain at 10 mg/kg, po measured after 5 hrs; assay type: ADME, organism-based; details: read-out: Drug uptake; how it was run: as §5
Rattus norvegicus [29] = assay: In vivo inhibition of BACE1 in po dosed rat assessed as reduction in brain amyloid beta42 level measured after 5 hrs by ELISA relative to control

Sequence of Beta-secretase 1 (P56817 whole entry): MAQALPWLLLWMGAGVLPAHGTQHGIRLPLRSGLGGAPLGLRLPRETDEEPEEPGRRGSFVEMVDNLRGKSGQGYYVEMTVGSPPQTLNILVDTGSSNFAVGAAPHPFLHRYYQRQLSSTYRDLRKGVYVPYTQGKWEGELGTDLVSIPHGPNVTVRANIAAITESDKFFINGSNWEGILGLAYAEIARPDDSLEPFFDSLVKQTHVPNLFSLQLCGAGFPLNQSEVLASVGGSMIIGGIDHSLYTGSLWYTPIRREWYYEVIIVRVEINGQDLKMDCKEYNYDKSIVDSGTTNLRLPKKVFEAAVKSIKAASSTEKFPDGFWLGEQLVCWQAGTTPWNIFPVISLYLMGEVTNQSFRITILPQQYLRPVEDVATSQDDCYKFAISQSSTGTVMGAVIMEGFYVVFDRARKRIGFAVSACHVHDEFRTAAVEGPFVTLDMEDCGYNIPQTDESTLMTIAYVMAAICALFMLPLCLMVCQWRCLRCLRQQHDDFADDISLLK
Sequence of Cytochrome P450 2C19 (P33261 whole entry): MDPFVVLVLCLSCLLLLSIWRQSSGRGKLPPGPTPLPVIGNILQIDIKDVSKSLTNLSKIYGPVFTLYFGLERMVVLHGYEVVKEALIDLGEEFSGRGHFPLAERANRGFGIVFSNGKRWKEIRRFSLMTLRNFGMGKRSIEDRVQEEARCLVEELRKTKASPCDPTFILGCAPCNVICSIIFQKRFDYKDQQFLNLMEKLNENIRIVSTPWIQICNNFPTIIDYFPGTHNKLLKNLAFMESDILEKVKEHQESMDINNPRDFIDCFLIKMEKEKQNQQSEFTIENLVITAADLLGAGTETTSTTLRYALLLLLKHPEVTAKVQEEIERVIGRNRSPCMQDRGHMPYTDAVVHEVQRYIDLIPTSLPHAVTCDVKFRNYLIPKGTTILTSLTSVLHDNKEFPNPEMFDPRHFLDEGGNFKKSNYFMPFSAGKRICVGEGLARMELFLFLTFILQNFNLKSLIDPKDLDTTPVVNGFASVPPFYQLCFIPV
Sequence of Cytochrome P450 2D6 (P10635 whole entry): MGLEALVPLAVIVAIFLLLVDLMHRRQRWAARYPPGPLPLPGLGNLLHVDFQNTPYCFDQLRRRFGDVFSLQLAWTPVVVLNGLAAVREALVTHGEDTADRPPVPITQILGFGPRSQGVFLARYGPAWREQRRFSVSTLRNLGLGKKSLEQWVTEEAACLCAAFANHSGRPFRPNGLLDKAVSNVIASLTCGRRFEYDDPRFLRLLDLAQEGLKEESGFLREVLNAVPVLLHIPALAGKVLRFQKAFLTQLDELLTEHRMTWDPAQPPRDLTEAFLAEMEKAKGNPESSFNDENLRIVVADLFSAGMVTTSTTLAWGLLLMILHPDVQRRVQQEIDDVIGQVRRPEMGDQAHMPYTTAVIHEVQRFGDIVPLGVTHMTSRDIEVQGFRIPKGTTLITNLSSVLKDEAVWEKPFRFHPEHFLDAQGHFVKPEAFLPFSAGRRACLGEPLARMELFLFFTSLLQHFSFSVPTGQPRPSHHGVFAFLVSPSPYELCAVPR
Sequence of Cytochrome P450 2C9 (P11712 whole entry): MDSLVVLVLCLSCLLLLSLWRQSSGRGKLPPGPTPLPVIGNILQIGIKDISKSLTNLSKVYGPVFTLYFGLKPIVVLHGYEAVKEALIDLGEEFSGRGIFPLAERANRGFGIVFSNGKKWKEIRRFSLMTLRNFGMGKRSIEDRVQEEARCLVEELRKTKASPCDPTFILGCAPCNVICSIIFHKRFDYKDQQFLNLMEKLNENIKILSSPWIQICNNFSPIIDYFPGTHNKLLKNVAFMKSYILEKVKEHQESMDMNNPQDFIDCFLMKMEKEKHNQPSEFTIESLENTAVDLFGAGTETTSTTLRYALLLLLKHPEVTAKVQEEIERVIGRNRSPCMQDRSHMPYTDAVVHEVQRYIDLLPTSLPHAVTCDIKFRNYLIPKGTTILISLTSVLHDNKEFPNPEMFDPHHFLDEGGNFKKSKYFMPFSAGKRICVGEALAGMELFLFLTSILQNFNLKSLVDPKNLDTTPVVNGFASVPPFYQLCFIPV
Sequence of Cytochrome P450 3A4 (P08684 whole entry): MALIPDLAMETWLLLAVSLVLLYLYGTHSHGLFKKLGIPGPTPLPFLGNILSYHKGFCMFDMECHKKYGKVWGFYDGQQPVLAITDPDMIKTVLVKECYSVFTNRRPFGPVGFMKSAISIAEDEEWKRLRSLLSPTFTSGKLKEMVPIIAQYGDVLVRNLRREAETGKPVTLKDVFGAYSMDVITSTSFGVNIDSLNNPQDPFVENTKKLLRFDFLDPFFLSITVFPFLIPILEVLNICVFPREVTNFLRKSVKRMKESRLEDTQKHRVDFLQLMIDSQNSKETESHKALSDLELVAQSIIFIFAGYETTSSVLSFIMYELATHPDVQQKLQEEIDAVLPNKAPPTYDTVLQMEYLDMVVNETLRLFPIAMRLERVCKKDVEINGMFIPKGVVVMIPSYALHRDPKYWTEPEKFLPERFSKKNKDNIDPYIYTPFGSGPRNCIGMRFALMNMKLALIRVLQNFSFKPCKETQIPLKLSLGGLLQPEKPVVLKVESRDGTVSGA

Compound `Cc1onc(-c2cccnc2)c1[C@@H]1C[C@@](C)(c2ccc(F)cc2F)N=C(N)S1` has a pIC50 (Beta-secretase 1) of 6.74, a remaining at 10 min, 0.5 µM [1] of 5% and a remaining at 10 min, 0.5 µM [2] of 6%. It also gave a remaining at 10 min, 0.5 µM [3] of 17%.

For `Cc1noc(-c2ccccc2)c1[C@@H]1C[C@@](C)(c2ccc(F)cc2F)N=C(N)S1`, the pIC50 (Beta-secretase 1) was 6.64, the remaining at 10 min, 0.5 µM [1] was 20% and the remaining at 10 min, 0.5 µM [2] was 6%. It also gave a remaining at 10 min, 0.5 µM [3] of 39%.

With `Cc1nocc1[C@@H]1C[C@@](C)(c2ccc(F)cc2F)N=C(N)S1` the pIC50 (Beta-secretase 1) was 6.52, the remaining at 10 min, 0.5 µM [1] was 77% and the remaining at 10 min, 0.5 µM [2] was 80%. The remaining at 10 min, 0.5 µM [3] was 65%.

`Cc1noc(-c2ccc(F)cc2)c1[C@@H]1C[C@@](C)(c2ccc(F)cc2F)N=C(N)S1` gave a pIC50 (Beta-secretase 1) of 6.39, a remaining at 10 min, 0.5 µM [1] of 88% and a remaining at 10 min, 0.5 µM [2] of 53%. It also gave a remaining at 10 min, 0.5 µM [3] of 45%.

In the case of `CCc1noc(CC)c1[C@@H]1C[C@@](C)(c2ccc(F)cc2F)N=C(N)S1`, the pIC50 (Beta-secretase 1) was 6.38, the remaining at 10 min, 0.5 µM [1] was 67% and the remaining at 10 min, 0.5 µM [2] was 59%. For the same compound, the remaining at 10 min, 0.5 µM [3] was 35%.

`CCc1noc(C)c1[C@@H]1C[C@@](C)(c2ccc(F)cc2F)N=C(N)S1` gave a pIC50 (Beta-secretase 1) of 6.60, a remaining at 10 min, 0.5 µM [1] of 59% and a remaining at 10 min, 0.5 µM [2] of 41%. For the same compound, the remaining at 10 min, 0.5 µM [3] was 21%.

In the case of `Cc1noc(C)c1[C@@H]1C[C@@](C)(c2ccc(F)cc2)N=C(N)S1`, the pIC50 (Beta-secretase 1) was 6.22, the remaining at 10 min, 0.5 µM [1] was 78% and the remaining at 10 min, 0.5 µM [2] was 90%. For the same compound, the remaining at 10 min, 0.5 µM [3] was 73%.

`C[C@@]1(c2ccc(F)cc2F)C[C@@H](c2cncnc2)SC(N)=N1` gave a pEC50 (Rattus norvegicus [4]) of 5.42, a pIC50 (Cytochrome P450 2C9) of under 4.70 and a fraction unbound [5] of 0.37. For the same compound, the pIC50 (Cytochrome P450 1A2) was under 4.70, the “Cp(f)” value [6] was 1.8 µM and the fraction unbound [7] was 0.42. The clearance [8] was 12 mL/min/kg, the concentration at 5 h [9] was 820 nM and the Kp at 5 h [10] was 2.8. It also gave a Ratio [11] of 6, a concentration at 3 h [12] of 6.7 µM and a concentration at 5 h [13] of 2300 nM. For the same compound, the inhibition (Rattus norvegicus [14]) was “Dose-dependent effect”, the Cmax [15] was 3.7 µM and the pIC50 (Cytochrome P450 3A4) was under 4.70. For the same compound, the bioavailability [16] was over 100%, the concentration at 5 h [17] was 1800 nM and the pIC50 (Cytochrome P450 2C19) was 5.05. The pIC50 (Beta-secretase 1) was 6.51, the Kp at 5 h [18] was 1.8 and the concentration at 5 h [19] was 2800 nM. It also gave a fraction unbound [20] of 0.48, a remaining at 10 min, 0.5 µM [1] of 95% and a concentration at 3 h [21] of 6.7 µM. For the same compound, the Kp at 5 h [22] was 1.8, the remaining at 10 min, 0.5 µM [2] was 68% and the pIC50 (Cytochrome P450 2D6) was under 4.70. For the same compound, the remaining at 10 min, 0.5 µM [3] was 90%, the inhibition (Rattus norvegicus [23]) was “Dose-dependent effect” and the Kp at 3 h [24] was 1.8. It also gave a concentration at 5 h [25] of 6.6 µM, a Vd [26] of 8.2 L/kg and a CL [27] of 20%. For the same compound, the concentration at 5 h [28] was 12 µM and the inhibition (Rattus norvegicus [29]) was “Dose-dependent effect”.
